We go through 65 molecules from PubChem BioAssay AID602408 (Southern Research Specialized Biocontainment Screening …, 2012).

Where “and” joins values, the source holds several entries; their conditions need not be identical. Identical values can stand only once. Calls of active or inactive are those of the source.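 Rule for the calls: active = inhibition of phage lysis above 30%; inactive = the rest.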 Where only a bound is given, the exact number is not on record here.

The test system of assay [1] is E. coli UTI89 K1 capsule, phage lysis, A600. The assay is described as follows: inhibition of K1F phage lysis of E. coli UTI89, confirmation, bacterial capsule biogenesis project, UTI89 strain, A600 absorbance, round 2 (AID 602408). In a few lines: (§1)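 Material: E. coli K1 UTI89 cells / Medium: LB / Probe or stimulus: K1F phage / Times: 1.5 h pre-incubation, 2 h phage at 37 °C / Signal: OD600 absorbance / Replication: duplicates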

Test in assay [2]: as above
Conditions: E. coli UTI89 K1 capsule, phage lysis, A600; at 100 µM (top of the series). Summed up:
as §1

Usually IC50 stands for the concentration that inhibits the measured activity by half. With `O=C(Nc1cc(-c2ccccc2)sc1C(=O)O)c1cccs1`, the IC50 in assay [1] was 68.1 µM. Take `O=C(NCc1cc([N+](=O)[O-])ccc1O)c1cccnc1Sc1ccccc1Cl`: in assay [1], the 50% inhibitory concentration (IC50) was 14.8 µM. On to `CC(C)c1ccc(-c2cc(NC(=O)c3c(F)cccc3F)c(C(=O)O)s2)cc1`, for which the 50% inhibitory concentration (IC50) in assay [1] is 5.88 µM. Turning to `CCOc1ccc(-c2cc(NC(=O)c3c(F)cccc3C(F)(F)F)c(C(=O)O)s2)cc1`, in assay [1], the IC50 was 52.6 µM. Still for that read-out and setting: the same measure for `CCCc1ccc(-c2cc(NC(=O)c3c(F)cccc3F)c(C(=O)O)s2)cc1`: 2.63 µM; for `COc1ccc(-c2cc(NC(=O)c3ccc(Br)o3)c(C(=O)O)s2)cc1`: 8.75 µM; for `[N-]=[N+]=NCCOc1ccc(-c2cc(NC(=O)c3c(F)cccc3F)c(C(=O)O)s2)cc1`: 17.5 µM. On the same count and under the same terms, the same measure for `O=C(Nc1cc(-c2ccc(OCC(F)(F)F)cc2)sc1C(=O)O)c1ccc(Br)o1`: 4.9 µM; for `O=C(O)c1sc(-c2ccc(OCCC(F)(F)F)cc2)cc1NC(=O)c1c(F)cccc1F`: 0.84 µM; for `CCCc1ccc(-c2cc(NC(=O)c3ccc(Br)o3)c(C(=O)O)s2)cc1`: 1.43 µM. Regarding `CCOc1ccc(-c2cc(NC(=O)c3ccc(OC)c(OC)c3)c(C(=O)O)s2)cc1`, the IC50 in assay [1] was 59.9 µM. As for `CCCc1ccc(-c2cc(NC(=O)c3c(F)cc(F)cc3F)c(C(=O)O)s2)cc1`, the IC50 in assay [1] is 15.9 µM. In the case of `CCCCOc1ccc(-c2cc(NC(=O)c3cc(Br)c(Br)o3)c(C(=O)O)s2)cc1`, in assay [1], the IC50 is 23.3 µM. `CC(C)c1ccc(-c2cc(NC(=O)c3ccc(Br)o3)c(C(=O)O)s2)cc1`: the IC50 in assay [1] is 2.81 µM. In the case of `CCCCOc1ccc(-c2cc(NC(=O)c3ccc(Br)o3)c(C(=O)O)s2)cc1`, the IC50 in assay [1] was 0.85 µM. For the molecule `CC1(C(=O)O)CCC(C(=O)Nc2ccc3ccccc3c2)C1(C)C` (configuration not stated), the IC50 in assay [1] was 43.9 µM. Turning to `O=C(Nc1ccnc(F)c1)c1ccc2ncsc2c1`, in assay [1], the IC50 is 4.62 µM.

Regarding `Cc1ccc(-c2cc(NC(=O)c3ccc(Br)o3)c(C(=O)O)s2)cc1`, in assay [1], the IC50 is 11.3 µM.

Regarding `CC(C)c1ccc(-c2cc(NC(=O)c3cccc(F)c3)c(C(=O)O)s2)cc1`, the IC50 in assay [1] is 18.4 µM. Turning to `O=C(O)c1sc(-c2ccc(OCC(F)(F)F)cc2)cc1NC(=O)c1c(F)cc(F)cc1F`, the IC50 in assay [1] was 94.9 µM. Regarding `O=C(NC1CCNCC1)c1ccc2ncsc2c1`, the inhibition of phage lysis in assay [2] was -6.19% (inactive).

For `O=C(NCCc1ccncc1)c1ccc2ncsc2c1`, the inhibition of phage lysis in assay [2] is 8.25% (inactive). `O=C(ONc1ccc(N=NC(=O)c2ccccc2O)cc1)c1ccccc1`: in assay [1], the IC50 was 2.01 µM.

In the case of `O=C(O)c1sc(-c2ccc(OCCC(F)(F)F)cc2)cc1NC(=O)c1c(F)cc(F)cc1F`, the IC50 in assay [1] was 3.11 µM. Still for that read-out and setting: as for `Cc1ccc(-c2cc(NC(=O)c3cccc(F)c3)c(C(=O)O)s2)cc1`, the figure is 44.5 µM.

Regarding `O=C(Nc1ccnc(Cl)c1)c1ccc2ncsc2c1`, in assay [1], the IC50 was 2.57 µM.

In the case of `CC(C)c1ccc(-c2cc(NC(=O)c3cc4ccccc4o3)c(C(=O)O)s2)cc1`, the IC50 in assay [1] is 23.6 µM. `O=C(Nc1ccncc1)c1ccc2ncsc2c1`: the IC50 in assay [1] was 1.05 µM. The inhibition of phage lysis in assay [2] was 17.9% (inactive). In the case of `CCOc1ccc(-c2cc(NC(=O)c3cccc(Cl)c3)c(C(=O)O)s2)cc1`, the IC50 in assay [1] was 64.9 µM. On to `CC(C)(C)c1ccc(-c2cc(NC(=O)c3c(F)cccc3F)c(C(=O)O)s2)cc1`, for which the IC50 in assay [1] is 6.99 µM. For `COc1ccc2nc(NC(=O)c3ccco3)sc2c1`, in assay [2], the inhibition of phage lysis was 0.81% (inactive). For `CCCOc1ccc(-c2cc(NC(=O)c3c(F)cc(F)cc3F)c(C(=O)O)s2)cc1`, the IC50 in assay [1] was 8.06 µM. With `CCOc1ccc(-c2cc(NC(=O)c3cccc(F)c3)c(C(=O)O)s2)cc1`, the IC50 in assay [1] was 20.1 µM. Still for that read-out and setting: the same measure for `O=C(Nc1cc(-c2ccc(C(F)(F)F)cc2)sc1C(=O)O)c1ccc(Br)o1`: 9.74 µM. Consider `O=C(Nc1cc(-c2ccc(OCCCC(F)(F)F)cc2)sc1C(=O)O)c1cc(Br)c(Br)o1`, for which the IC50 in assay [1] is 32.2 µM. Further, the inhibition of phage lysis in assay [2] was 12.2% (inactive).

In the case of `O=C(Nc1cc(-c2ccc(OCCCC(F)(F)F)cc2)sc1C(=O)O)c1ccc(Br)o1`, the IC50 in assay [1] was 1.78 µM. Take `CCOc1ccc(-c2cc(NC(=O)c3ccc(Br)s3)c(C(=O)O)s2)cc1`: in assay [1], the IC50 is 13.9 µM.

As to `CCCCOc1ccc(-c2cc(NC(=O)c3c(F)cc(F)cc3F)c(C(=O)O)s2)cc1`, the IC50 in assay [1] was 6.39 µM. For the molecule `O=C(O)c1sc(-c2ccc(OC(F)(F)F)cc2)cc1NC(=O)c1c(F)cccc1F`, the IC50 in assay [1] was 9.77 µM. On to `COc1cc(NC(=O)c2ccc3ncsc3c2)ccn1`, for which, in assay [1], the IC50 was 7.75 µM. Take `CCCCOc1ccc(-c2cc(NC(=O)c3c(F)cccc3F)c(C(=O)O)s2)cc1`: the IC50 in assay [1] is below 0.78 µM.

As to `CCCc1ccc(-c2cc(NC(=O)c3cc(Br)c(Br)o3)c(C(=O)O)s2)cc1`, the IC50 in assay [1] is 6.78 µM. As to `CC1=NN2C(=N)/C(=C\c3ccc(SCc4ccco4)o3)C(=O)N=C2S1`, the IC50 in assay [1] is 37.9 µM. Consider `CCOc1ccc2nc(NC(=O)c3ccc(Br)s3)sc2c1`, for which the IC50 in assay [1] is 5.06 µM.

For `O=C(Nc1ncccc1O)c1ccc2ncsc2c1`, the inhibition of phage lysis in assay [2] is 0.85% (inactive). Regarding `O=C(Nc1ccncc1F)c1ccc2ncsc2c1`, the IC50 in assay [1] was 18.6 µM. In the case of `O=C(O)c1sc(-c2ccc(OCCCC(F)(F)F)cc2)cc1NC(=O)c1c(F)cc(F)cc1F`, the IC50 in assay [1] was 5.53 µM. As to `O=C(O)c1sc(-c2ccc(C(F)(F)F)cc2)cc1NC(=O)c1c(F)cccc1F`, the IC50 in assay [1] was 20.9 µM. As to `O=C(O)c1sc(-c2ccc(OCC(F)(F)F)cc2)cc1NC(=O)c1c(F)cccc1F`, the IC50 in assay [1] is 2.86 µM. Turning to `COc1cc2sc(NC(=O)c3ccc(Br)s3)nc2cc1F`, the inhibition of phage lysis in assay [2] is -6.05% (inactive).

Consider `O=C(NCc1ccncc1)c1ccc2ncsc2c1`, for which the inhibition of phage lysis in assay [2] is -2.06% (inactive).

With `O=C(Nc1cc(-c2ccccc2)sc1C(=O)O)c1ccc(Br)o1`, the IC50 in assay [1] was 42.2 µM. Consider `Cc1ccc(-c2cc(NC(=O)c3c(F)cccc3F)c(C(=O)O)s2)cc1`, for which, in assay [1], the IC50 is 21.3 µM.

Regarding `O=C(Nc1cc(-c2ccc(OC(F)(F)F)cc2)sc1C(=O)O)c1ccc(Br)o1`, the IC50 in assay [1] was 4.6 µM.

Consider `CC(C)(C)c1ccc(-c2cc(NC(=O)c3cccc(F)c3)c(C(=O)O)s2)cc1`, for which, in assay [1], the IC50 is 9.72 µM. Consider `COc1ccc2nc(NC(=O)c3cccs3)sc2c1`, for which, in assay [2], the inhibition of phage lysis is 24% (inactive). For `COc1ccc2nc(NC(=O)c3ccc(Br)s3)sc2c1`, the IC50 in assay [1] was 2.33 µM. For `CCOc1ccc(-c2cc(NC(=O)c3c(F)cc(F)cc3F)c(C(=O)O)s2)cc1`, in assay [1], the IC50 was 20 µM.

Consider `CCOc1ccc(-c2cc(NC(=O)c3c(F)cccc3F)c(C(=O)O)s2)cc1`, for which the IC50 in assay [1] was 2.8 µM and 3.73 µM. Regarding `O=C(O)c1sc(-c2ccc(OCCCC(F)(F)F)cc2)cc1NC(=O)c1c(F)cccc1F`, the IC50 in assay [1] was 10.3 µM. Consider `O=C(Nc1cc(-c2ccc(OCCC(F)(F)F)cc2)sc1C(=O)O)c1ccc(Br)o1`, for which, in assay [1], the IC50 was 0.84 µM. Take `O=C(Nc1cc(-c2ccccc2)sc1C(=O)O)c1cccc(Cl)c1`: the IC50 in assay [1] was 85.5 µM.

Take `CCOc1ccc(-c2cc(NC(=O)c3ccc(Br)o3)c(C(=O)O)s2)cc1`: the IC50 in assay [1] is 4.85 µM. Take `O=C(Nc1cc(-c2ccccc2)sc1C(=O)O)c1ccc2c(c1)OCCO2`: the IC50 in assay [1] was 89.1 µM. Take `O=C(Nc1ccnc(Br)c1)c1ccc2ncsc2c1`: the IC50 in assay [1] is 4.26 µM.
